Results as given in ChEMBL document CHEMBL5724801, “EUbOPEN Chemogenomics Library - Multiplex” (2024).
Values joined by “and” are separate entries in the source; they are usually repeats but may differ in a detail not shown here. Identical values can stand only once.

System: Fibroblast
Test: Multiplex assay against human fibroblast
Type: toxicity, cell-based
Method in brief: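 Compound was added to live cells that had been stained at seeding with Hoechst33342, BioTracker Green Microtubule Cytoskeleton Dye, MitoTracker Red and Annexin V Alexa Fluor 680, and imaging followed on a CQ1 microscope at 37°C and 5% CO2. CellPathfinder machine-learning gating divided cells into Hoechst high-intensity objects or normal cells, normal cells into healthy, pyknosed or fragmented nuclei, and pyknosed cells into mitotic or apoptotic. Tubulin, mitochondrial-mass and membrane-permeability phenotypes are per cents of healthy-nucleus cells.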

[1] = 12 h, 1 µM, compound concentration 1 uM
[2] = 12 h, 10 µM, compound concentration 10 uM
[3] = 24 h, 1 µM, compound concentration 1 uM
[4] = 24 h, 10 µM, compound concentration 10 uM
[5] = 48 h, 1 µM, compound concentration 1 uM
[6] = 48 h, 10 µM, compound concentration 10 uM

In the case of `Cc1noc(C)c1-c1cnc2c(-c3ccc(C(=O)O)cc3)cn([C@@H](C)c3ccccn3)c2c1` [PLX-51107], the “Population Apoptotic (%)” value [1] is reported as 4.44% and 12.9%, the “Population Fragmented Nuclei (%)” value [1] is reported as 10.26% and 3.93% and the “Population Healthy Nuclei (%)” value [1] is reported as 66.67% and 82.53%. The “Population Hoechst High Intensity Objects (%)” value [1] was 0%, the “Population Membrane Permeable-Phenotype (%)” value [1] was 4.62% and 1.06% and the “Population Mitochondria Different-Phenotype (%)” value [1] was 10% and 6.88%. For the same compound, the “Population Mitotic Cells (%)” value [1] was 95.56% and 87.1%, the “Population Normal (%)” value [1] was 100% and the “Population Pyknosed Nuclei (%)” value [1] was 23.08% and 13.54%. For the same compound, the “Population Tubulin-Different-Phenotype (%)” value [1] was 11.54% and 14.81%, the “Total Cell Count” value [1] was 195 and 229 and the “Population Apoptotic (%)” value [2] was 16.13% and 16.67%. For the same compound, the “Population Fragmented Nuclei (%)” value [2] was 6.25% and 5.33%, the “Population Healthy Nuclei (%)” value [2] was 78.85% and 82.38% and the “Population Hoechst High Intensity Objects (%)” value [2] was 0%. The “Population Membrane Permeable-Phenotype (%)” value [2] was 4.27% and 2.99%, the “Population Mitochondria Different-Phenotype (%)” value [2] was 12.8% and 10.95% and the “Population Mitotic Cells (%)” value [2] was 83.87% and 83.33%. The “Population Normal (%)” value [2] was 100%, the “Population Pyknosed Nuclei (%)” value [2] was 14.9% and 12.3% and the “Population Tubulin-Different-Phenotype (%)” value [2] was 14.63% and 21.89%. The “Total Cell Count” value [2] was 208 and 244, the “Population Fragmented Nuclei (%)” value [3] was 8.57% and 3.9% and the “Population Healthy Nuclei (%)” value [3] was 78.1% and 88.31%. The “Population Hoechst High Intensity Objects (%)” value [3] was 0%, the “Population Membrane Permeable-Phenotype (%)” value [3] was 2.44% and 0.98% and the “Population Mitochondria Different-Phenotype (%)” value [3] was 4.88% and 3.43%. The “Population Mitotic Cells (%)” value [3] was 82.14% and 94.44%, the “Population Normal (%)” value [3] was 100% and the “Population Pyknosed Nuclei (%)” value [3] was 13.33% and 7.79%. The “Population Tubulin-Different-Phenotype (%)” value [3] was 7.32% and 10.29%, the “Total Cell Count” value [3] was 210 and 231 and the “Population Apoptotic (%)” value [4] was 20% and 14.81%. The “Population Fragmented Nuclei (%)” value [4] was 7.04% and 7.47%, the “Population Healthy Nuclei (%)” value [4] was 85.43% and 81.33% and the “Population Hoechst High Intensity Objects (%)” value [4] was 0%. The “Population Membrane Permeable-Phenotype (%)” value [4] was 3.53% and 2.04%, the “Population Mitochondria Different-Phenotype (%)” value [4] was 11.18% and 6.63% and the “Population Mitotic Cells (%)” value [4] was 80% and 85.19%. The “Population Normal (%)” value [4] was 100%, the “Population Pyknosed Nuclei (%)” value [4] was 7.54% and 11.2% and the “Population Tubulin-Different-Phenotype (%)” value [4] was 12.94% and 15.31%. For the same compound, the “Total Cell Count” value [4] was 199 and 241, the “Population Apoptotic (%)” value [5] was 30% and the “Population Fragmented Nuclei (%)” value [5] was 11.06% and 8.8%. The “Population Healthy Nuclei (%)” value [5] was 84.13% and 87.2%, the “Population Hoechst High Intensity Objects (%)” value [5] was 0% and the “Population Membrane Permeable-Phenotype (%)” value [5] was 0.57% and 3.67%. The “Population Mitotic Cells (%)” value [5] was 70%, the “Population Normal (%)” value [5] was 100% and the “Population Pyknosed Nuclei (%)” value [5] was 4.81% and 4%. For the same compound, the “Population Tubulin-Different-Phenotype (%)” value [5] was 4.57% and 11.93%, the “Total Cell Count” value [5] was 208 and 250 and the “Population Apoptotic (%)” value [6] was 28.57% and 50%. For the same compound, the “Population Fragmented Nuclei (%)” value [6] was 7% and 9.25%, the “Population Healthy Nuclei (%)” value [6] was 86% and 83.7% and the “Population Hoechst High Intensity Objects (%)” value [6] was 0%. The “Population Membrane Permeable-Phenotype (%)” value [6] was 3.49% and 1.05%, the “Population Mitotic Cells (%)” value [6] was 71.43% and 50% and the “Population Normal (%)” value [6] was 100%. For the same compound, the “Population Pyknosed Nuclei (%)” value [6] was 7% and 7.05%, the “Population Tubulin-Different-Phenotype (%)” value [6] was 10.47% and 9.47% and the “Total Cell Count” value [6] was 200 and 227.

In the case of `CC(C)(C)c1ccc(CSc2cnn(C(C)(C)C)c(=O)c2Cl)cc1` [PYRIDABEN], the “Population Apoptotic (%)” value [1] is reported as 46% and 44%, the “Population Fragmented Nuclei (%)” value [1] is reported as 15% and 27% and the “Population Healthy Nuclei (%)” value [1] is reported as 66% and 47%. The “Population Hoechst High Intensity Objects (%)” value [1] was 1% and 4%, the “Population Membrane Permeable-Phenotype (%)” value [1] was 3% and 12% and the “Population Mitochondria Different-Phenotype (%)” value [1] was 1% and 7%. The “Population Mitotic Cells (%)” value [1] was 53% and 55%, the “Population Normal (%)” value [1] was 98% and 95% and the “Population Pyknosed Nuclei (%)” value [1] was 17% and 25%. For the same compound, the “Population Tubulin-Different-Phenotype (%)” value [1] was 28% and 57%, the “Total Cell Count” value [1] was 148 and 142 and the “Population Apoptotic (%)” value [2] was 25% and 47%. For the same compound, the “Population Fragmented Nuclei (%)” value [2] was 11% and 25%, the “Population Healthy Nuclei (%)” value [2] was 68% and 49% and the “Population Hoechst High Intensity Objects (%)” value [2] was 4% and 1%. The “Population Membrane Permeable-Phenotype (%)” value [2] was 2% and 12%, the “Population Mitochondria Different-Phenotype (%)” value [2] was 5% and 4% and the “Population Mitotic Cells (%)” value [2] was 74% and 52%. The “Population Normal (%)” value [2] was 95% and 98%, the “Population Pyknosed Nuclei (%)” value [2] was 20% and 25% and the “Population Tubulin-Different-Phenotype (%)” value [2] was 35% and 54%. For the same compound, the “Total Cell Count” value [2] was 139 and 136, the “Population Apoptotic (%)” value [3] was 35% and 36% and the “Population Fragmented Nuclei (%)” value [3] was 17% and 30%. The “Population Healthy Nuclei (%)” value [3] was 71% and 48%, the “Population Hoechst High Intensity Objects (%)” value [3] was 0% and 4% and the “Population Membrane Permeable-Phenotype (%)” value [3] was 0% and 7%. The “Population Mitochondria Different-Phenotype (%)” value [3] was 2% and 8%, the “Population Mitotic Cells (%)” value [3] was 64% and 63% and the “Population Normal (%)” value [3] was 99% and 95%. The “Population Pyknosed Nuclei (%)” value [3] was 11% and 21%, the “Population Tubulin-Different-Phenotype (%)” value [3] was 20% and 50% and the “Total Cell Count” value [3] was 148. For the same compound, the “Population Apoptotic (%)” value [4] was 56% and 54%, the “Population Fragmented Nuclei (%)” value [4] was 13% and 28% and the “Population Healthy Nuclei (%)” value [4] was 62% and 48%. The “Population Hoechst High Intensity Objects (%)” value [4] was 2% and 0%, the “Population Membrane Permeable-Phenotype (%)” value [4] was 1% and 9% and the “Population Mitochondria Different-Phenotype (%)” value [4] was 7% and 9%. For the same compound, the “Population Mitotic Cells (%)” value [4] was 43% and 45%, the “Population Normal (%)” value [4] was 97% and 99% and the “Population Pyknosed Nuclei (%)” value [4] was 23% and 22%. For the same compound, the “Population Tubulin-Different-Phenotype (%)” value [4] was 40% and 53%, the “Total Cell Count” value [4] was 139 and 136 and the “Population Apoptotic (%)” value [5] was 50% and 45%. The “Population Fragmented Nuclei (%)” value [5] was 27% and 43%, the “Population Healthy Nuclei (%)” value [5] was 62% and 41% and the “Population Hoechst High Intensity Objects (%)” value [5] was 1% and 4%. For the same compound, the “Population Membrane Permeable-Phenotype (%)” value [5] was 0% and 6%, the “Population Mitotic Cells (%)” value [5] was 50% and 54% and the “Population Normal (%)” value [5] was 98% and 95%. For the same compound, the “Population Pyknosed Nuclei (%)” value [5] was 9% and 15%, the “Population Tubulin-Different-Phenotype (%)” value [5] was 28% and 63% and the “Total Cell Count” value [5] was 164 and 153. For the same compound, the “Population Apoptotic (%)” value [6] was 72% and 63%, the “Population Fragmented Nuclei (%)” value [6] was 19% and 36% and the “Population Healthy Nuclei (%)” value [6] was 62% and 48%. The “Population Hoechst High Intensity Objects (%)” value [6] was 4% and 5%, the “Population Membrane Permeable-Phenotype (%)” value [6] was 0% and 8% and the “Population Mitochondria Different-Phenotype (%)” value [6] was 8% and 10%. The “Population Mitotic Cells (%)” value [6] was 28% and 36%, the “Population Normal (%)” value [6] was 95% and 94% and the “Population Pyknosed Nuclei (%)” value [6] was 18% and 15%. For the same compound, the “Population Tubulin-Different-Phenotype (%)” value [6] was 49% and 58% and the “Total Cell Count” value [6] was 143 and 131.
